Laboratory results reported in ChEMBL document CHEMBL2040727, “Substituted thiazoles VI. Synthesis and antitumor activity of new 2-acetamido- and 2 or 3-propanamido-thiazole analogs” (2012).

Legend:
Format in all cases: functional
HL-60(TB) = test: Growth inhibition of human HL-60(TB) cells at 10 uM after 48 hrs by coulter counter analysis; conditions: HL-60, 48 h, read-out: GI
Outline: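 Cells grown in RPMI 1640 with 10% FBS. Compound was dissolved in DMSO and diluted in PBS (under 1% DMSO final), then added in duplicate wells to culture at 6 × 10⁴ cells/ml. PBS/DMSO vehicle controls were included. Incubated at 37 °C, humidified 5% CO₂, for 48 h. Cells were diluted 10-fold in saline and Coulter-counted. Single-dose NCI-60 screen, read as percent growth inhibition.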

K562 = test: Growth inhibition of human K562 cells at 10 uM after 48 hrs by coulter counter analysis; conditions: K562, 48 h, read-out: GI
Outline: (§1)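 Single-dose NCI 60-line panel screen of test compounds. Cells grown in RPMI 1640 with 10% FBS. Compounds dissolved in DMSO, then diluted in phosphate buffer saline (final DMSO below 1%). Wells run in duplicate at 6 × 10⁴ cells/ml. Controls held PBS and DMSO at matching dilutions. Incubation 48 h at 37 °C under humidified 5% CO2. Cells diluted tenfold in saline and counted by Coulter counter. Percent growth inhibition taken from mean-graph of treated-cell growth.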

RPMI-8226 = test: Growth inhibition of human RPMI8226 cells at 10 uM after 48 hrs by coulter counter analysis; conditions: RPMI-8226, 48 h, read-out: GI; outline: as §1
A549 = test: Growth inhibition of human A549/ATCC cells at 10 uM after 48 hrs by coulter counter analysis; conditions: A549, 48 h, read-out: GI; outline: as §1
HOP-92 = test: Growth inhibition of human HOP92 cells at 10 uM after 48 hrs by coulter counter analysis; conditions: HOP-92, 48 h, read-out: GI; outline: as §1
NCI-H460 = test: Growth inhibition of human NCI-H460 cells at 10 uM after 48 hrs by coulter counter analysis; conditions: NCI-H460, 48 h, read-out: GI; outline: as §1
COLO 205 = test: Growth inhibition of human COLO205 cells at 10 uM after 48 hrs by coulter counter analysis; conditions: COLO 205, 48 h, read-out: GI; outline: as §1
HCC 2998 = test: Growth inhibition of human HCC2998 cells at 10 uM after 48 hrs by coulter counter analysis; conditions: HCC 2998, 48 h, read-out: GI; outline: as §1
HCT-15 = test: Growth inhibition of human HCT15 cells at 10 uM after 48 hrs by coulter counter analysis; conditions: HCT-15, 48 h, read-out: GI; outline: as §1
HT-29 = test: Growth inhibition of human HT-29 cells at 10 uM after 48 hrs by coulter counter analysis; conditions: HT-29, 48 h, read-out: GI; outline: as §1
SW-620 = test: Growth inhibition of human SW620 cells at 10 uM after 48 hrs by coulter counter analysis; conditions: SW-620, 48 h, read-out: GI
Outline: (§2)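 Single-dose screen in the NCI 60 cell line panel. Cells grown in RPMI 1640 with 10% FBS. Compounds dissolved in DMSO and diluted in phosphate buffered saline, final DMSO under 1%. Duplicate wells seeded from culture at 6 × 10⁴ cells/ml. Incubated 48 h at 37 °C, humidified, 5% CO2. Cells diluted tenfold in saline and Coulter-counted. Percent growth inhibition computed against PBS/DMSO controls.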

SF-268 = test: Growth inhibition of human SF268 cells at 10 uM after 48 hrs by coulter counter analysis; conditions: SF-268, 48 h, read-out: GI; outline: as §1
SF-539 = test: Growth inhibition of human SF539 cells at 10 uM after 48 hrs by coulter counter analysis; conditions: SF-539, 48 h, read-out: GI; outline: as §1
SNB-19 = test: Growth inhibition of human SNB19 cells at 10 uM after 48 hrs by coulter counter analysis; conditions: SNB-19, 48 h, read-out: GI; outline: as §1
U-251 = test: Growth inhibition of human U251 cells at 10 uM after 48 hrs by coulter counter analysis; conditions: U-251, 48 h, read-out: GI; outline: as §2
LOX IMVI = test: Growth inhibition of human LOXIMVI cells at 10 uM after 48 hrs by coulter counter analysis; conditions: read-out: GI; outline: as §1
Malme-3M = test: Growth inhibition of human MALME-3M cells at 10 uM after 48 hrs by coulter counter analysis; conditions: read-out: GI; outline: as §1
SK-MEL-28 = test: Growth inhibition of human SK-MEL-28 cells at 10 uM after 48 hrs by coulter counter analysis; conditions: SK-MEL-28, 48 h, read-out: GI; outline: as §1
IGROV-1 = test: Growth inhibition of human IGROV1 cells at 10 uM after 48 hrs by coulter counter analysis; conditions: IGROV-1, 48 h, read-out: GI; outline: as §1
OVCAR-3 = test: Growth inhibition of human OVCAR3 cells at 10 uM after 48 hrs by coulter counter analysis; conditions: OVCAR-3, 48 h, read-out: GI; outline: as §1
[1] = Growth inhibition of human NCI-ADR-RES cells at 10 uM after 48 hrs by coulter counter analysis; conditions: read-out: GI; outline: as §1
786-0 = test: Growth inhibition of human 786-0 cells at 10 uM after 48 hrs by coulter counter analysis; conditions: 786-0, 48 h, read-out: GI; outline: as §1
A498 = test: Growth inhibition of human A498 cells at 10 uM after 48 hrs by coulter counter analysis; conditions: A498, 48 h, read-out: GI; outline: as §1
CAKI-1 = test: Growth inhibition of human Caki1 cells at 10 uM after 48 hrs by coulter counter analysis; conditions: CAKI-1, 48 h, read-out: GI; outline: as §1
RXF 393 = test: Growth inhibition of human RXF393 cells at 10 uM after 48 hrs by coulter counter analysis; conditions: RXF 393, 48 h, read-out: GI; outline: as §1
SN12C = test: Growth inhibition of human SN12C cells at 10 uM after 48 hrs by coulter counter analysis; conditions: read-out: GI; outline: as §1
UO-31 = test: Growth inhibition of human UO31 cells at 10 uM after 48 hrs by coulter counter analysis; conditions: UO-31, 48 h, read-out: GI; outline: as §2
PC-3 = test: Growth inhibition of human PC3 cells at 10 uM after 48 hrs by coulter counter analysis; conditions: PC-3, 48 h, read-out: GI; outline: as §1
DU-145 = test: Growth inhibition of human DU145 cells at 10 uM after 48 hrs by coulter counter analysis; conditions: DU-145, 48 h, read-out: GI; outline: as §1
[2] = Growth inhibition of human Hs 578T cells at 10 uM after 48 hrs by coulter counter analysis; conditions: read-out: GI; outline: as §1
BT-549 = test: Growth inhibition of human BT549 cells at 10 uM after 48 hrs by coulter counter analysis; conditions: BT-549, 48 h, read-out: GI; outline: as §1
MDA-MB-468 = test: Growth inhibition of human MDA-MB-468 cells at 10 uM after 48 hrs by coulter counter analysis; conditions: MDA-MB-468, 48 h, read-out: GI; outline: as §1
CCRF-CEM = test: Growth inhibition of human CCRF-CEM cells at 10 uM after 48 hrs by coulter counter analysis; conditions: read-out: GI; outline: as §1

| Compound | inhibition of growth at 10 µM (HL-60(TB)) [%] | inhibition of growth at 10 µM (K562) [%] | inhibition of growth at 10 µM (RPMI-8226) [%] | inhibition of growth at 10 µM (A549) [%] | inhibition of growth at 10 µM (HOP-92) [%] | inhibition of growth at 10 µM (NCI-H460) [%] | inhibition of growth at 10 µM (COLO 205) [%] | inhibition of growth at 10 µM (HCC 2998) [%] | inhibition of growth at 10 µM (HCT-15) [%] | inhibition of growth at 10 µM (HT-29) [%] | inhibition of growth at 10 µM (SW-620) [%] | inhibition of growth at 10 µM (SF-268) [%] | inhibition of growth at 10 µM (SF-539) [%] | inhibition of growth at 10 µM (SNB-19) [%] | inhibition of growth at 10 µM (U-251) [%] | inhibition of growth at 10 µM (LOX IMVI) [%] | inhibition of growth at 10 µM (Malme-3M) [%] | inhibition of growth at 10 µM (SK-MEL-28) [%] | inhibition of growth at 10 µM (IGROV-1) [%] | inhibition of growth at 10 µM (OVCAR-3) [%] | other results |
| --- | --- | --- | --- | --- | --- | --- | --- | --- | --- | --- | --- | --- | --- | --- | --- | --- | --- | --- | --- | --- | --- |
| CC(C(=O)Nc1nccs1)N1CCN(C)CC1 (centres undefined) | 11.2 | < 10 | < 10 | < 10 | < 10 | < 10 | < 10 | < 10 | < 10 | < 10 | < 10 | < 10 | < 10 | < 10 | < 10 | < 10 | < 10 | < 10 | < 10 | < 10 | inhibition of growth at 10 µM [1]: < 10%; inhibition of growth at 10 µM (786-0): < 10%; inhibition of growth at 10 µM (A498): < 10%; inhibition of growth at 10 µM (CAKI-1): < 10%; inhibition of growth at 10 µM (RXF 393): < 10%; inhibition of growth at 10 µM (SN12C): < 10%; inhibition of growth at 10 µM (UO-31): 19.4%; inhibition of growth at 10 µM (PC-3): < 10%; inhibition of growth at 10 µM (DU-145): < 10%; inhibition of growth at 10 µM [2]: < 10%; inhibition of growth at 10 µM (BT-549): < 10%; inhibition of growth at 10 µM (MDA-MB-468): < 10%; inhibition of growth at 10 µM (CCRF-CEM): < 10% |
| CCOC(=O)c1sc(NC(=O)CCN2CCN(C)CC2)nc1C | < 10 | < 10 | < 10 | < 10 | < 10 | < 10 | < 10 | < 10 | < 10 | < 10 | < 10 | < 10 | < 10 | < 10 | < 10 | 15.5 | < 10 | < 10 | < 10 | < 10 | inhibition of growth at 10 µM [1]: < 10%; inhibition of growth at 10 µM (786-0): < 10%; inhibition of growth at 10 µM (A498): < 10%; inhibition of growth at 10 µM (CAKI-1): 12.5%; inhibition of growth at 10 µM (RXF 393): < 10%; inhibition of growth at 10 µM (SN12C): < 10%; inhibition of growth at 10 µM (UO-31): 19.3%; inhibition of growth at 10 µM (PC-3): < 10%; inhibition of growth at 10 µM (DU-145): < 10%; inhibition of growth at 10 µM [2]: < 10%; inhibition of growth at 10 µM (BT-549): < 10%; inhibition of growth at 10 µM (MDA-MB-468): 25.2%; inhibition of growth at 10 µM (CCRF-CEM): 96.2% |
| CCOC(=O)c1sc(NC(=O)C(C)N2CCCCC2)nc1C (centres undefined) | < 10 | < 10 | < 10 | < 10 | < 10 | < 10 | < 10 | < 10 | < 10 | < 10 | < 10 | < 10 | < 10 | < 10 | < 10 | < 10 | < 10 | < 10 | < 10 | < 10 | inhibition of growth at 10 µM [1]: < 10%; inhibition of growth at 10 µM (786-0): < 10%; inhibition of growth at 10 µM (A498): < 10%; inhibition of growth at 10 µM (CAKI-1): 12.2%; inhibition of growth at 10 µM (RXF 393): < 10%; inhibition of growth at 10 µM (SN12C): < 10%; inhibition of growth at 10 µM (UO-31): 13.4%; inhibition of growth at 10 µM (PC-3): < 10%; inhibition of growth at 10 µM (DU-145): < 10%; inhibition of growth at 10 µM [2]: < 10%; inhibition of growth at 10 µM (BT-549): < 10%; inhibition of growth at 10 µM (MDA-MB-468): < 10%; inhibition of growth at 10 µM (CCRF-CEM): < 10% |
